Source: article PMC12804367 (ESMO Open, 2025)
Where “and” joins values, the source holds several entries; their conditions need not be identical. Identical values can stand only once. Entries after “also recorded” stand apart in the source; their conditions may differ.

Tested on: patients with advanced or metastatic solid tumors
Assay: Safety, tolerability and DLTs
Format: in vivo, human
Settings: for Treatment-related AE: decreased appetite / Treatment-related AE: fatigue / Treatment-related AE: hyperglycemia / Treatment-related AE: pruritus / Treatment-related AE: rash: all patients (17)
Procedure, shortened: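 3 + 3 escalation starting at 16 mg/day once daily or 24 mg/day intermittent (4 days on/3 days off) in 21-day cycles. AEs graded by CTCAE v5.0. DLTs were selected lab abnormalities or AEs at least possibly drug-related during cycle 1, assessed in patients with a DLT or ≥80% of planned doses taken.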

[1] = all patients (N = 17), any grade
[2] = all patients (N = 17), grade ≥3
[3] = dose escalation intermittent 24 mg (n = 4)
[4] = dose escalation intermittent 28 mg (n = 3)
[5] = dose escalation intermittent total (n = 7), any grade
[6] = dose escalation intermittent total (n = 7), grade ≥3
[7] = dose escalation o.d. 16 mg (n = 3)
[8] = dose escalation o.d. 20 mg (n = 6)

C[C@]1(O)C[C@@](N)(c2ccc(-c3nc4n(c3-c3ccccc3)COc3ccncc3-4)cc2)C1 [TAS-117]
DLTs (16 mg o.d.): no DLTs | Time to resolution of DLT (20 mg o.d., grade 3 neutropenic infection, dose not modified): ≤ 6 days | DLT event (20 mg o.d., one patient): grade 3 neutropenic infection | DLT event (28 mg intermittent dosing, two patients): grade 3 oral mucositis; also recorded: grade 3 stomatitis | Time to resolution of DLT (stomatitis) (28 mg intermittent, TAS-117 paused, per patient): ≤ 6 days and ≤ 7 days | Grade ≥3 TRAEs (16-mg o.d. dose cohort): 33.3% | TRAEs (16-mg o.d. dose cohort): 66.7% | TRAEs reported (16-mg o.d. dose level): rash (grade 3) and hyperglycemia (grade 2) | Grade ≥3 TRAEs (20-mg o.d. dose cohort): 66.7% | TRAEs (20-mg o.d. dose cohort): 100% | Patients with treatment discontinued due to a TRAE (20-mg o.d. dose group): 50.0% | Patients with grade ≥3 TRAEs (20-mg o.d. dose level, out of six): four | Any-grade TRAEs (24-mg intermittent dose group): 50.0% | Grade ≥3 TRAEs (24-mg intermittent dose group): 25.0% | Any-grade TRAEs (28-mg intermittent dose group): 100.0% | Grade ≥3 TRAEs (28-mg intermittent dose group): 66.7% | Patients with any TRAE (DRC 16 mg o.d. (n = 1)): 0 n (%) | Treatment-related AE: decreased appetite (all grade): 17.6% | Treatment-related AE: fatigue (all grade): 35.3% | Treatment-related AE: hyperglycemia (all grade): 29.4% | Treatment-related AE: pruritus (all grade): 29.4% | Treatment-related AE: rash (all grade): 58.8% | Treatment-related AE: decreased appetite (grade ≥3): 0% | Treatment-related AE: fatigue (grade ≥3): 1% | Treatment-related AE: hyperglycemia (grade ≥3): 1% | Treatment-related AE: pruritus (grade ≥3): 0% | Treatment-related AE: rash (grade ≥3): 17.6% | Patients with any TRAE [1]: 13 (76.5) n (%) | TRAE: Decreased appetite [1]: 3 (17.6) n (%) | TRAE: Diarrhea [1]: 3 (17.6) n (%) | TRAE: Fatigue [1]: 6 (35.3) n (%) | TRAE: Hyperglycemia [1]: 5 (29.4) n (%) | TRAE: Nausea [1]: 2 (11.8) n (%) | TRAE: Pruritus [1]: 5 (29.4) n (%) | TRAE: Rash [1]: 10 (58.8) n (%) | TRAE: Rash maculopapular [1]: 2 (11.8) n (%) | TRAE: Stomatitis [1]: 3 (17.6) n (%) | Patients with any TRAE [2]: 8 (47.1) n (%) | TRAE: Fatigue [2]: 1 (5.9) n (%) | TRAE: Hyperglycemia [2]: 1 (5.9) n (%) | TRAE: Rash [2]: 3 (17.6) n (%) | TRAE: Rash maculopapular [2]: 2 (11.8) n (%) | TRAE: Stomatitis [2]: 2 (11.8) n (%) | Tolerability (at the RP2D, 16 mg o.d.): tolerable, with a manageable safety profile; also recorded: tolerable, with a manageable AE profile | Patients with any TRAE [3]: 2 (50.0) n (%) | TRAE: Fatigue [3]: 2 (50.0) n (%) | TRAE: Hyperglycemia [3]: 1 (25.0) n (%) | TRAE: Pruritus [3]: 2 (50.0) n (%) | TRAE: Rash [3]: 2 (50.0) n (%) | Patients with any TRAE [4]: 3 (100) n (%) | TRAE: Decreased appetite [4]: 2 (66.7) n (%) | TRAE: Fatigue [4]: 2 (66.7) n (%) | TRAE: Hyperglycemia [4]: 2 (66.7) n (%) | TRAE: Pruritus [4]: 2 (66.7) n (%) | TRAE: Rash [4]: 2 (66.7) n (%) | TRAE: Rash maculopapular [4]: 1 (33.3) n (%) | TRAE: Stomatitis [4]: 3 (100) n (%) | Patients with any TRAE [5]: 5 (71.4) n (%) | TRAE: Decreased appetite [5]: 2 (28.6) n (%) | TRAE: Diarrhea [5]: 1 (14.3) n (%) | TRAE: Fatigue [5]: 4 (57.1) n (%) | TRAE: Hyperglycemia [5]: 3 (42.9) n (%) | TRAE: Nausea [5]: 1 (14.3) n (%) | TRAE: Pruritus [5]: 4 (57.1) n (%) | TRAE: Rash [5]: 4 (57.1) n (%) | TRAE: Rash maculopapular [5]: 1 (14.3) n (%) | TRAE: Stomatitis [5]: 3 (42.9) n (%) | Patients with any TRAE [6]: 3 (42.9) n (%) | TRAE: Hyperglycemia [6]: 1 (14.3) n (%) | TRAE: Rash [6]: 1 (14.3) n (%) | TRAE: Rash maculopapular [6]: 1 (14.3) n (%) | TRAE: Stomatitis [6]: 2 (28.6) n (%) | Patients with any TRAE [7]: 2 (66.7) n (%) | TRAE: Hyperglycemia [7]: 1 (33.3) n (%) | TRAE: Rash [7]: 2 (66.7) n (%) | Patients with any TRAE [8]: 6 (100) n (%) | TRAE: Decreased appetite [8]: 1 (16.7) n (%) | TRAE: Diarrhea [8]: 2 (33.3) n (%) | TRAE: Fatigue [8]: 2 (33.3) n (%)
